# Assays:
# [1] = AUC in rat at 10 mg/kg, po; format: ADME, organism-based; details: in vivo
# Procedure, shortened: (§1)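 Rat oral PK at 10 mg/kg. Compound is given as a solution in CMCT (0.5% CMC/0.25% tween-80) or formulated in 5% TPGS, 10% captisol, 50 mM citrate buffer. Cmax and AUC are recorded.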
# [2] = target: T1, Dual specificity protein kinase TTK (Homo sapiens, UniProt P33981); assay: Inhibition of TTK autophosphorylation in human CAL51 cells by radioimmuno-precipitation assay; format: cell-based
# T1 sequence (P33981 whole entry): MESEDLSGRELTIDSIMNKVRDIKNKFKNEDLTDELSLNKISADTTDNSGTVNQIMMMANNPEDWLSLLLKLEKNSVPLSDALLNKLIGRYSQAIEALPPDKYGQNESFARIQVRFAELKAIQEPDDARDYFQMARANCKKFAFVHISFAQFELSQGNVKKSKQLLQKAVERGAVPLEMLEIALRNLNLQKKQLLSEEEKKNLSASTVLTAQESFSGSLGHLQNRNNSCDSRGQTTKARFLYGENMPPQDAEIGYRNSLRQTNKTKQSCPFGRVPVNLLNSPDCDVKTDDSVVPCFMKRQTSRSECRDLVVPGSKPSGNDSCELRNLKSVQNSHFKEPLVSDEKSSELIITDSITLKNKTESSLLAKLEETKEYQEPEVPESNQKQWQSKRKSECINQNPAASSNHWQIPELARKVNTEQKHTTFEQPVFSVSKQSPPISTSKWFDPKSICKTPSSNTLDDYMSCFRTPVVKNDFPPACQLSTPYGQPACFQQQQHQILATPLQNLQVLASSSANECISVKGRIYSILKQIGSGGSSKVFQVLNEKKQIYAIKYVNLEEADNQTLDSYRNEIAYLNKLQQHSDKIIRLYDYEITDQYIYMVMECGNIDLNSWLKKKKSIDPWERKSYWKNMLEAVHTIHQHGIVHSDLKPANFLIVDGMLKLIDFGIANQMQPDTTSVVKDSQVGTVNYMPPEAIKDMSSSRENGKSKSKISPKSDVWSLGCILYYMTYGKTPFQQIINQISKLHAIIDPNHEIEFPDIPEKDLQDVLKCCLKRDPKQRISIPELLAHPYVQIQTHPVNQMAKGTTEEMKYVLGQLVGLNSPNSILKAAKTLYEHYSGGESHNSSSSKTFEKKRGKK
# [3] = target: T1, Dual specificity protein kinase TTK; assay: Inhibition of TTK in human CAL51 cells assessed as decrease in phosphorylated KNL-1 T943 levels after 1 hr by Western blot analysis; format: cell-based
# [4] = target: T1, Dual specificity protein kinase TTK; assay: Inhibition of TTK in human CAL51 cells assessed as decrease in phosphorylated TTK T686 levels after 1 hr by Western blot analysis; format: cell-based
# LRRK2 G2019S mutant = LRRK2 G2019S mutant (Homo sapiens, UniProt Q5S007, G2019S); assay: Inhibition of recombinant human GST-tagged LRRK2 G2019S mutant catalytic domain (970 to 2527 residues) expressed in baculovirus expression system at 3 uM using LRRKtide as substrate measured after 1 hr by Alexa-fluor-647 ADP tracer-based ADAPTA assay relative to control; details: probe LRRKtide
# Procedure, shortened: (§2)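 Kinase selectivity panel: single-point assessment at 3 µM, n=1.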
# [5] = target: Mitogen-activated protein kinase 8 (Homo sapiens, UniProt P45983); assay: Inhibition of recombinant human full length His-tagged JNK1 expressed in baculovirus expression system by Z'-LYTE assay
# [6] = target: Mitogen-activated protein kinase 9 (Homo sapiens, UniProt P45984); assay: Inhibition of recombinant human full length His-tagged JNK2 expressed in baculovirus expression system at 3 uM by Z'-LYTE assay relative to control; procedure, shortened: as §2
# [7] = target: T2, Testis-specific serine/threonine-protein kinase 1 (Homo sapiens, UniProt Q9BXA7); assay: Inhibition of recombinant human full length His-tagged TSSK1 expressed in baculovirus expression system by Z'-LYTE assay
# T2 sequence (Q9BXA7 whole entry): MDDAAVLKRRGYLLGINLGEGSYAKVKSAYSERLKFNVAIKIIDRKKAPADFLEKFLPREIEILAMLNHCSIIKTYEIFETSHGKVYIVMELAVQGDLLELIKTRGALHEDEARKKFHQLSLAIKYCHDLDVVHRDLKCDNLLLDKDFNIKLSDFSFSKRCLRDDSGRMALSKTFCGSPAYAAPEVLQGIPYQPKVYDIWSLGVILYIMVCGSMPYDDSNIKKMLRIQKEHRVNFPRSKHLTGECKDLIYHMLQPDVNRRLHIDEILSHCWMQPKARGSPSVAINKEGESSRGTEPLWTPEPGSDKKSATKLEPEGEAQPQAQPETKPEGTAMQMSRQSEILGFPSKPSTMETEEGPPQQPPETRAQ
# [8] = target: Dual specificity protein kinase CLK2 (Homo sapiens, UniProt P49760); assay: Inhibition of recombinant human GST-tagged CLK2 catalytic domain (137 to 498 residues) expressed in baculovirus expression system at 3 uM by Z'-LYTE assay relative to control; procedure, shortened: as §2
# [9] = target: Leukocyte tyrosine kinase receptor (Homo sapiens, UniProt P29376); assay: Inhibition of recombinant human GST-tagged LTK cytoplasmic domain (450 to 864 residues) expressed in baculovirus expression system by Z'-LYTE assay
# Homo sapiens [10] = species: Homo sapiens; assay: Selectivity ratio of IC50 for recombinant human full length His-tagged JNK2 expressed in baculovirus expression system to IC50 for inhibition of Kinase Tracer 236 binding to recombinant human full-length GST-tagged TTk expressed in baculovirus expression system
# [11] = Cmax in rat at 10 mg/kg, po; format: ADME, organism-based; parameters: dose 10 mg/kg, route oral; details: in vivo; procedure, shortened: as §1
# [12] = Cmax in CB17 SCID mouse at 30 mg/kg, po; format: ADME, organism-based; parameters: dose 30 mg/kg, route oral; details: in vivo
# Procedure, shortened: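 Oral PK in SCID mice at 30 mg/kg. Compound is formulated either in CMCT (0.5% CMC/0.25% tween-80) or in 5% TPGS, 10% captisol, 50 mM citrate buffer, depending on compound. Cmax and AUC are measured.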
# [13] = Oral bioavailability in CB17 SCID mouse at 30 mg/kg; format: ADME, organism-based; details: in vivo
# [14] = Toxicity in CB17 SCID mouse xenografted with human CAL51 cells assessed as loss of body weight at 30 mg/kg, po […] for 16 days and measured up to 31 days; format: organism-based; details: in vivo
# Procedure, shortened: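 Female CB17 SCID mice bearing subcutaneous CAL-51 xenografts (2×10^6 cells). Oral dosing once weekly at 30-120 mg/kg, or 30 mg/kg BID once weekly, for 16 days. Body weight loss tracked alongside tumour measurements, against vehicle.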
# CAL-51 = assay: Induction of apoptosis in human CAL51 cells xenografted in CB17 SCID mouse assessed as activation of cleaved caspase-3 at 30 mg/kg, po measured after 1 to 48 hrs by MSD electrochemiluminescent immunoassay relative to control; format: functional
# Procedure, shortened: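 CB17 SCID mice bearing CAL-51 tumours of 300-500 mm3 given compound orally. At preset time points the mice were euthanised and the tumours dissected and snap-frozen in liquid nitrogen. pHH3 Ser10 or cleaved caspase measured by MSD electrochemiluminescent immunoassay kit. Data are mean ± SEM.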
# Homo sapiens [15] = species: Homo sapiens; assay: Selectivity ratio of IC50 for inhibition of recombinant human GST-tagged LRRK2 G2019S mutant catalytic domain (970 to 2527 residues) expressed in baculovirus expression system to IC50 for inhibition of Kinase Tracer 236 binding to recombinant human full-length GST-tagged TTk expressed in baculovirus expression system
# Leukocyte tyrosine kinase receptor, sequence (P29376 whole entry, the tested form may be a part): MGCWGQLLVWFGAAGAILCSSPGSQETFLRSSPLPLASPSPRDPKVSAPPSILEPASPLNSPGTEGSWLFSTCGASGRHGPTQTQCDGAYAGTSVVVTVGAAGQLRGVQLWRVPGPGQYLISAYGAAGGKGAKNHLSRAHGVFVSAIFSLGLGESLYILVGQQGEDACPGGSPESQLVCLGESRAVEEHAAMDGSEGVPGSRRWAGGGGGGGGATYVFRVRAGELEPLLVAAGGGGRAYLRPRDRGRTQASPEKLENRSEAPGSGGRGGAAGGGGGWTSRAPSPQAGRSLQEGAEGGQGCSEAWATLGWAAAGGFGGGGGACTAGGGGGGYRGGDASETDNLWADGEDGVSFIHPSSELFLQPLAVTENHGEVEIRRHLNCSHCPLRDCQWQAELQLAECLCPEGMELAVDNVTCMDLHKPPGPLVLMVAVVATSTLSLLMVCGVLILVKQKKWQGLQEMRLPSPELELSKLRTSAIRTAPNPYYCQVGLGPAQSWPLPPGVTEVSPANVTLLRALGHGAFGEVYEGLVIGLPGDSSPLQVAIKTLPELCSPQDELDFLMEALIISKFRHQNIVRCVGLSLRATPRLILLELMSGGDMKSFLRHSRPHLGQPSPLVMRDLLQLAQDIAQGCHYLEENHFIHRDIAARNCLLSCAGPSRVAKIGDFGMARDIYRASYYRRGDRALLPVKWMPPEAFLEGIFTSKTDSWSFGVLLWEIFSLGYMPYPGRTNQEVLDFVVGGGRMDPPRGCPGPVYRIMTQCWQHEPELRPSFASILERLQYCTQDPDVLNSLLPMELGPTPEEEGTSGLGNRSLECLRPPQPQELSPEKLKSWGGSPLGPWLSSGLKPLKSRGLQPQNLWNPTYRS
# Mitogen-activated protein kinase 8, sequence (P45983 whole entry): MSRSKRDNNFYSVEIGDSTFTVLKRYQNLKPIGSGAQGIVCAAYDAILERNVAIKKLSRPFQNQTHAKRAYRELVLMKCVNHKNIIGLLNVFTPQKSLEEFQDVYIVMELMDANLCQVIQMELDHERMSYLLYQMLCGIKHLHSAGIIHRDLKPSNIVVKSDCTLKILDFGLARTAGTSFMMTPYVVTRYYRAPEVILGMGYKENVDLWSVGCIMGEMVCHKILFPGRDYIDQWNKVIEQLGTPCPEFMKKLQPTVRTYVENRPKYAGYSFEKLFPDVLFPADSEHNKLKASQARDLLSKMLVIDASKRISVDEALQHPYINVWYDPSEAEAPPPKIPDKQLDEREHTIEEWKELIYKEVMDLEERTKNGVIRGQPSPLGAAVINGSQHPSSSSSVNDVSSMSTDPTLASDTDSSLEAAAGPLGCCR
# Dual specificity protein kinase CLK2, sequence (P49760 whole entry, looked up, the tested form may be a part): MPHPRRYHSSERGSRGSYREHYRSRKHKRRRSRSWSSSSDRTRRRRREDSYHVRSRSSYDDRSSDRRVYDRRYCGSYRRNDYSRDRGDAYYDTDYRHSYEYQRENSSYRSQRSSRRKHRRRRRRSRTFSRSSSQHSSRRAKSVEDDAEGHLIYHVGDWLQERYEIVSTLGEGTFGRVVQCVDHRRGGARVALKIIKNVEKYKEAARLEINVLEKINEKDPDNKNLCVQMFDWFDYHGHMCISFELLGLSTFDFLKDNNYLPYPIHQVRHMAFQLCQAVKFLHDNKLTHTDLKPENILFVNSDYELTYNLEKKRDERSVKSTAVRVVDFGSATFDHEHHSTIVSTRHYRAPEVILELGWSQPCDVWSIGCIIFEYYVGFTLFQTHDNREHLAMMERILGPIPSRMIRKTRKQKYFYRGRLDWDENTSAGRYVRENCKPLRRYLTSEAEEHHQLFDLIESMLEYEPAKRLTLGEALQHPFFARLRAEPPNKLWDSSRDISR
# LRRK2 G2019S mutant, sequence (Q5S007 whole entry G2019S, the tested form may be a part): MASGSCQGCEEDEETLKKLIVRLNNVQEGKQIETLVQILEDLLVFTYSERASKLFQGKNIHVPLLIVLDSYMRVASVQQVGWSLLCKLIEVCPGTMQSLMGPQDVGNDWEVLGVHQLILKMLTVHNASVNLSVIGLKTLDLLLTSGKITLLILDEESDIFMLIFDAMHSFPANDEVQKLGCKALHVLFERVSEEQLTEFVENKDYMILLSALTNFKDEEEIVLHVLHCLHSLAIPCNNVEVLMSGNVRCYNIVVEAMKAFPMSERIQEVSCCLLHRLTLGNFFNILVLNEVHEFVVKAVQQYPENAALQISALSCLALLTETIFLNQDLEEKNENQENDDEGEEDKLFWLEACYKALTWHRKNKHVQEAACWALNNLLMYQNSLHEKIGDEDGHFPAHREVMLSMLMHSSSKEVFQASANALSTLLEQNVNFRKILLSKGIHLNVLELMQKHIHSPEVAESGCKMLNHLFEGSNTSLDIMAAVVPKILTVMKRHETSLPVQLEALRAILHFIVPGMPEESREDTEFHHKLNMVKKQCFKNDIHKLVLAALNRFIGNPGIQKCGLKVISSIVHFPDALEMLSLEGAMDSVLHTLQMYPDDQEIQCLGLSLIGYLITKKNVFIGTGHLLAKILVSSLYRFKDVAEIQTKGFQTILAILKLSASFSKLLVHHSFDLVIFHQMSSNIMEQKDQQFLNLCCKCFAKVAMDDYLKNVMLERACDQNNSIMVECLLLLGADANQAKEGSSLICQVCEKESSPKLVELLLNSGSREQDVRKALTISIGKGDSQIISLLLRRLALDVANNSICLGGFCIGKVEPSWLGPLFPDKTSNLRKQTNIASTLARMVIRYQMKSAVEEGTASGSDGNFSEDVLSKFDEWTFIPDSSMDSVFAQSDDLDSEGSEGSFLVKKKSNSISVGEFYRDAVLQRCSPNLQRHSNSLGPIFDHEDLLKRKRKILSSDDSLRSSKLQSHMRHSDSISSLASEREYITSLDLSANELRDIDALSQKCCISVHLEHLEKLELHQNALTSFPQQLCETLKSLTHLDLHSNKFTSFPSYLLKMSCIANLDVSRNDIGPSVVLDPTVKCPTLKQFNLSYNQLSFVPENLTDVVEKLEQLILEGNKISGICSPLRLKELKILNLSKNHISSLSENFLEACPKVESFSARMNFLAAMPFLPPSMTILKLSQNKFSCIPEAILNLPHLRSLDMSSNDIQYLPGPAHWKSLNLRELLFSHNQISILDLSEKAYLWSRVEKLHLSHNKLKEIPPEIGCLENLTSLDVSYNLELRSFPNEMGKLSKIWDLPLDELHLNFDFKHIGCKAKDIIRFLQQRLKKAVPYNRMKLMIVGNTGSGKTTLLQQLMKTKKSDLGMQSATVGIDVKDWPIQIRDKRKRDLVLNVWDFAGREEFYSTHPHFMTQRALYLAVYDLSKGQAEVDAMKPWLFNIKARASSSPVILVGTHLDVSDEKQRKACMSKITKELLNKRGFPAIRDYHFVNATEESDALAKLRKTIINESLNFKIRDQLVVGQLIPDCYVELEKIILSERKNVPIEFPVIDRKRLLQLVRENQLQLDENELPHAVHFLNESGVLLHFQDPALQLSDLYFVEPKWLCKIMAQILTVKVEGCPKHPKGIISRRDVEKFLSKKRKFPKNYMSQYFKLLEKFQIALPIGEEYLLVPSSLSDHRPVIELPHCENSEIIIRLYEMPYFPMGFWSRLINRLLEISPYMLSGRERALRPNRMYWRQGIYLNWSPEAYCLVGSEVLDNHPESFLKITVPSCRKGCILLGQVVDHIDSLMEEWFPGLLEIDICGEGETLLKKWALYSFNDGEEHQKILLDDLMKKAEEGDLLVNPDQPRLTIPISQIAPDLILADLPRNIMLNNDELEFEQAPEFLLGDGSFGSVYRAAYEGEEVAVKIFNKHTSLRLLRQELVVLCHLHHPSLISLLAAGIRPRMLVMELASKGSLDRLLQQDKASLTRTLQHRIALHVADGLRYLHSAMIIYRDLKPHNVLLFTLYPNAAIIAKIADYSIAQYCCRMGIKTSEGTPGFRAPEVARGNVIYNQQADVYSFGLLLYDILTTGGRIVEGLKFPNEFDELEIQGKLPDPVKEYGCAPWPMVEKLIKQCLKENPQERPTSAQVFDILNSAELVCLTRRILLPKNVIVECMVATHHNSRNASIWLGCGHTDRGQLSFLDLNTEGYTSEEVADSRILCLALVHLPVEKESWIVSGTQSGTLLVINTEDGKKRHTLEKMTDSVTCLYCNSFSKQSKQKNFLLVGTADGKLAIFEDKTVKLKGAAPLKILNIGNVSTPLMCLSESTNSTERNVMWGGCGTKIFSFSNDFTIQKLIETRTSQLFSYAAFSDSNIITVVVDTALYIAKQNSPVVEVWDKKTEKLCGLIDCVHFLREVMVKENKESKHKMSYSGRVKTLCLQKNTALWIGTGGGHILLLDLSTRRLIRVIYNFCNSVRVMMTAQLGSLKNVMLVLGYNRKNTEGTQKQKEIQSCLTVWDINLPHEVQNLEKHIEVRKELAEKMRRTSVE
# Mitogen-activated protein kinase 9, sequence (P45984 whole entry, looked up): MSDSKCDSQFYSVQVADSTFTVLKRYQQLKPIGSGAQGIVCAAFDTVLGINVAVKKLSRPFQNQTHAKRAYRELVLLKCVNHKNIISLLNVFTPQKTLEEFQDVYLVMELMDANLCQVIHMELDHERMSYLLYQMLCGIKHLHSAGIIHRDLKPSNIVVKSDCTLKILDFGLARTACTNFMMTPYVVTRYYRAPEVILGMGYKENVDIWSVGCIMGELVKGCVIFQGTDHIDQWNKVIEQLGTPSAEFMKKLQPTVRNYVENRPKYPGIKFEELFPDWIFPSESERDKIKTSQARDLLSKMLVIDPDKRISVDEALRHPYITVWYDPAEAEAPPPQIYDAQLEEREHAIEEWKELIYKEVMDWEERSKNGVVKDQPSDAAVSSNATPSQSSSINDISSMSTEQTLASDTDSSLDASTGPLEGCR
compound,measurement,setting,value
C[C@@H](Oc1cc(C(=O)N(C)C)ccc1Nc1nc(O[C@H]2CC[C@@](C)(O)CC2)c2c(Cl)c[nH]c2n1)C(F)(F)F,AUC,[1],26 to 26.3 µM·h
same,IC50,[2],9 nM
same,IC50,[3],30 nM
same,IC50,[4],11 nM
same,"inhibition at 1 h, 3 µM",LRRK2 G2019S mutant,> 80%
same,IC50,[5],0.032 nM
same,inhibition,[6],> 80%
same,IC50,[7],0.217 nM
same,inhibition,[8],> 80%
same,IC50,[9],0.567 nM
same,Ratio IC50,Homo sapiens [10],< 100
same,Cmax,[11],4.35 µM
same,Cmax,[12],5.2 µM
same,bioavailability,[13],60%
same,Activity,[14],Non-Toxic
same,Activity,CAL-51,250%
same,Ratio IC50,Homo sapiens [15],< 100
